From PubChem BioAssay
MBD2 DNA inh: blocks human MBD2 binding to methylated DNA; Q9UBB5; TR-FRET, MBD2 binding to methylated oligonucleotide; inhibition, % at 4.4 µM; hit rate 0.31% among 370,000; AID 686964; in the data active means inhibition above about 13%
TDP2 absorb: TDP2 (human) inhibition, absorbance primary screen; O95551; recombinant TDP2, T5PNP hydrolysis, p-nitrophenol absorbance 415 nm; inhibition, % at 12.8 µM; hit rate 0.34% among 370,000; AID 720702;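 active means inhibition above the mean of all tested compounds plus 3 SD, set per campaign, cut at about 25% in these data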
Target sequence (O95551 whole entry, looked up): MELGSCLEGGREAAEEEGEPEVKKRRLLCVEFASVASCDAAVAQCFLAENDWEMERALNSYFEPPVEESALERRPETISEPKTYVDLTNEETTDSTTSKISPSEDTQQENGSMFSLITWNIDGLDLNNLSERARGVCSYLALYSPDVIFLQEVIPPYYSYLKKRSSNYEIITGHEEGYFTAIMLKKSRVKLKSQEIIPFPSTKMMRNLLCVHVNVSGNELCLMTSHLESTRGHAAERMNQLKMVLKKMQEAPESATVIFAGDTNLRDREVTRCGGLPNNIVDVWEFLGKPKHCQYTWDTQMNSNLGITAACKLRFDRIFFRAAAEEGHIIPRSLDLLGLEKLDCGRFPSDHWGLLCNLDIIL
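Material: recombinant human TDP2; quantity: TDP2 enzyme at 120 nM final; medium: Tris-HCl pH 7.5 with MgCl2; compound: single concentration, 12.8 µM nominal, with 1% DMSO; incubation: 2 h enzyme incubation at 37 °C; signal: epi absorbance; measure: percent inhibition; benchmarks: high control without enzyme, low control DMSO plus TDP2; repeats: singlicate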
UHRF1 MBD2 ctr: blocks human UHRF1 binding to methylated DNA | hit rate 0.75% among 370,000 | inhibition, % at 4.4 µM | UHRF1 binding to methylated oligo, TR-FRET; in the data active means inhibition above about 21%;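 further: UHRF1 SRA domain binding a hemimethylated CpG hairpin DNA probe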
LEDGF integ inh: blocks HIV-1 LEDGF/p75-dependent DNA integration; inhibition, % at 3.7 µM; AID 743269; hit rate 0.64% among 370,000; TR-FRET IN-LEDGF/p75 DNA integration, Eu/Cy5;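 active means inhibition above the screen-wide mean plus 3 SD, cut at about 13% in these data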;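 further: signal is the Cy5 over europium emission ratio at 671 and 618 nm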
Numbers stand for hits; 0 = inactive. Hits are enriched below; roughly 1.6% of the tested compounds scored in any of these assays.

SMILES | MBD2 DNA inh | TDP2 absorb | UHRF1 MBD2 ctr | LEDGF integ inh
CC1CCCC(NC(=O)CSc2nncs2)C1C (configuration not stated) | 0 | 0 | 0 | 0
CCCc1nc2ccc(Cl)cn2c1Cc1ccc(C)cc1 | 0 | 0 | 21.3 | 0
CC1=C(C(=O)N(C)C)CC(CC(=O)NCCCN(C)C)C(=O)N1CCCN1CCCC1=O (configuration not stated) | 0 | 0 | 24 | 0
O=C(N[C@H](C(=O)N1CCC[C@H]1C(=O)NC1CCCC1)C1CCCCC1)c1cccs1 | 0 | 0 | 0 | 0
CCCCCCCCCC[n+]1cccc2c3ccccc3ccc21 | 0 | 0 | 0 | 0
Cc1cc(C)c(N=Cc2c(O)n(-c3nccs3)c(=O)c3ccccc23)c(C)c1 | 0 | 0 | 27 | 0
CCOC(=O)c1cc(-c2ccco2)nn1-c1ccc(C)cc1 | 0 | 0 | 0 | 0
CCOC(=O)c1c(NC(=O)c2ccc(S(=O)(=O)N3CCOCC3)cc2)sc2c1CCN(C)C2 | 15 | 0 | 0 | 0
COc1ccc(N2Cc3ccccc3/C2=N\C(=O)Nc2ccccc2)cc1 | 0 | 0 | 22 | 0
CCc1ccc(S(=O)(=O)/N=C2\C=C(Nc3ccc(C(=O)O)cc3)C(=O)c3ccccc32)cc1 | 0 | 72 | 0 | 29
CC(C)COC(=O)c1ccccc1OC(=O)c1ccncc1 | 0 | 0 | 25.4 | 0
O=C(c1cccc(S(=O)(=O)N2CCCC2)c1)N1CCN(c2ccccc2)CC1 | 0 | 0 | 0 | 0
O=C(Nc1ccccc1)n1ccc2ccc(-c3ccc4cc[nH]c4c3)cc21 | 0 | 0 | 0 | 0
O=C(CN1C(=O)/C(=C\c2ccco2)SC1=S)Nc1ccc(O)cc1C(=O)O | 26.7 | 0 | 86.6 | 62.5
COc1ccc(S(=O)(=O)N2CCSC2c2ccc(OC)c(OC)c2)cc1 (configuration not stated) | 0 | 0 | 0 | 0
COc1ccc(S(=O)(=O)N/N=C(/C)c2ccncc2)cc1 | 0 | 0 | 27 | 0
O=c1c2ccccc2n(Cc2ccccc2)n1[C@@H](Cc1ccccc1)Cn1cc(-c2ccc(-c3ccccc3)cc2)nn1 | 0 | 0 | 0 | 0
CCOC(=O)CN1C(=O)[C@]2(OCCC=C[C@H]2C)c2c(Br)cccc21 | 0 | 0 | 0 | 0
CCCC[n+]1ccn(C2=C([O-])c3ccccc3C(=O)/C2=N\S(=O)(=O)c2ccc(Br)cc2)c1 | 0 | 0 | 0 | 0
CCCCCCN1CCN(C2CN(Cc3cn(Cc4cc(C)cc(C)c4)nn3)S(=O)(=O)C2)CC1 (configuration not stated) | 0 | 0 | 22.5 | 0
COc1ccccc1-c1ocnc1C(=O)Nc1ccc(N2CCOCC2)cc1N1CCOCC1 | 0 | 0 | 74 | 0
CN(C)c1ccc(C(=O)NC2(N3CCC3=O)CCCC2)cc1 | 0 | 0 | 31 | 0
CCOc1ccc(OCCCC(=O)N2CCN(S(=O)(=O)c3ccc(Cl)cc3)CC2)cc1 | 0 | 0 | 0 | 31.5
c1ccc(Cc2cnc(N3CCN(Cc4ccc5c(c4)OCCO5)CC3)nc2)cc1 | 0 | 0 | 0 | 0
Cc1ccc(-n2c(SCC(=O)Nc3ccc(S(=O)(=O)Nc4cc(C)nc(C)n4)cc3)nnc2-c2ccc(C(C)(C)C)cc2)cc1 | 0 | 0 | 0 | 0
SMILES | MBD2 DNA inh | TDP2 absorb | UHRF1 MBD2 ctr | LEDGF integ inh
CC1=C(C(=O)N(C)C)CC(CC(=O)NCCc2ccccn2)C(=O)N1CCCN1CCCC1=O (configuration not stated) | 0 | 0 | 25 | 0
Cc1ccccc1NC(=O)C(=Cc1ccc(C(=O)O)cc1)C(=O)Nc1ccccc1C | 0 | 0 | 26.1 | 0
COc1ccc(CCN2C(=O)COc3ccccc3C2C(=O)NCc2ccccc2)cc1OC (configuration not stated) | 0 | 0 | 23.0 | 0
O=C1NN(c2ccccc2)C(=O)/C1=C/c1ccc(-c2ccc(Cl)c(C(=O)O)c2)o1 | 0 | 0 | 22.9 | 0
CCOc1ccc(-n2c(SCC(=O)Nc3ccc(S(=O)(=O)Nc4cc(C)nc(C)n4)cc3)nnc2-c2cccc(C)c2)cc1 | 0 | 0 | 0 | 0
O=C(CSc1nnc(-c2ccncc2)n1-c1ccccc1)Nc1cccc2ccccc12 | 0 | 0 | 0 | 0
Cc1cc(C)cc(N(CC(=O)NC2CCCCCC2)S(=O)(=O)c2c(C)[nH]c(=O)[nH]c2=O)c1 | 0 | 0 | 0 | 0
Cc1ccn2c(CC(C)(C)C)c(-c3ccc(F)cc3)nc2c1 | 0 | 0 | 22 | 0
COc1ccc(S(=O)(=O)N2CCSC2c2ccccc2)cc1 (configuration not stated) | 0 | 0 | 69.1 | 0
CCc1sc(C(=O)NCc2ccco2)cc1Br | 0 | 0 | 26 | 0
COC(=O)C[C@H]1CC[C@H]2[C@H](COc3ccc(NS(=O)(=O)c4ccccc4C)cc3C(=O)N2C)O1 | 0 | 0 | 0 | 0
Cc1c(Cc2ccccc2)c(=O)oc2c(C)c(OCC(=O)Nc3ccc(C#N)cc3)ccc12 | 0 | 0 | 0 | 0
O=C(Nc1ccc2nsnc2c1)N1CCCCCC1 | 0 | 0 | 0 | 0
O=C(NN1C(=O)/C(=C\c2cccnc2)SC1=S)c1ccco1 | 0 | 0 | 47 | 0
O=C1NC(c2ccccc2)=N/C1=C/c1ccco1 | 0 | 0 | 0 | 0
COc1ccccc1-c1nnc(SCC(=O)Nc2c(Cl)cccc2Cl)o1 | 0 | 0 | 0 | 0
O=c1cc(-c2ccc(O)c(O)c2)oc2cc(O)c([C@@H]3O[C@H](CO)[C@@H](O)[C@H](O)[C@H]3O)c(O)c12 | 0 | 0 | 0 | 57.1
Cc1cccc(CCNC(=O)CSc2nc3c([nH]2)c(=O)n(C)c(=O)n3C)c1 | 0 | 0 | 0 | 0
Cc1nnc(NC(=O)CCC2CCCCC2)s1 | 0 | 0 | 0 | 0
Cc1cccc(NC(=O)c2ccc(S(=O)(=O)NCc3ccco3)cc2)n1 | 0 | 0 | 30 | 0
Cc1ccc(-n2nc(-c3ccco3)cc2C(=O)O)cc1 | 0 | 0 | 31 | 0
Cc1ccc2nc(-c3ccc(F)cc3)c(Cc3cccc(Cl)c3)n2c1 | 0 | 0 | 65.8 | 0
O=C(CC1C(=O)NCCN1Cc1c(F)cccc1Cl)NCCC1=CCCCC1 (configuration not stated) | 0 | 0 | 0 | 0
CCCc1nc2ccc(Cl)cn2c1Cc1cccc(Cl)c1 | 0 | 0 | 0 | 0
Cc1ccccc1N1CCN(C(=O)CN2C(=O)CC(C)(C)S(=O)(=O)c3ccccc32)CC1 | 0 | 0 | 0 | 0
CCOC(=O)c1c(-c2ccccc2)c2cc(OC)ccc2n1CCCN(C)C | 0 | 0 | 26.0 | 0
Cc1cc2cc(C(c3nnnn3CC3CCCO3)N3CCCc4ccccc43)c(=O)[nH]c2cc1C (configuration not stated) | 0 | 0 | 0 | 0
O=C(OCC(=O)N1CCc2ccccc21)c1ccc([N+](=O)[O-])o1 | 0 | 0 | 0 | 15.6
